Assay results as given in ChEMBL document CHEMBL5705888, “Substrate specificity and inhibitors of LRRK2, a protein kinase mutated in Parkinson's disease” (Biochem J, 2009).

Legend:
[1] = target: Serine/threonine-protein kinase 26 (Homo sapiens) (UniProt Q9P289); experiment: Inhibition of MST4 (unknown origin) at 1 uM incubated for 30 mins in presence of [gamma-33P]ATP by multidrop micro reagent based assay relative to control
[2] = target: Rho-associated protein kinase 2 (Homo sapiens, UniProt O75116); experiment: Inhibition of His6-tagged ROCK2 (2 to 543 residues) (unknown origin) using peptide as substrate incubated for 15 mins in presence of ATP by immunoblotting analysis
Chain of Rho-associated protein kinase 2 (O75116 whole entry, the tested form may be a part): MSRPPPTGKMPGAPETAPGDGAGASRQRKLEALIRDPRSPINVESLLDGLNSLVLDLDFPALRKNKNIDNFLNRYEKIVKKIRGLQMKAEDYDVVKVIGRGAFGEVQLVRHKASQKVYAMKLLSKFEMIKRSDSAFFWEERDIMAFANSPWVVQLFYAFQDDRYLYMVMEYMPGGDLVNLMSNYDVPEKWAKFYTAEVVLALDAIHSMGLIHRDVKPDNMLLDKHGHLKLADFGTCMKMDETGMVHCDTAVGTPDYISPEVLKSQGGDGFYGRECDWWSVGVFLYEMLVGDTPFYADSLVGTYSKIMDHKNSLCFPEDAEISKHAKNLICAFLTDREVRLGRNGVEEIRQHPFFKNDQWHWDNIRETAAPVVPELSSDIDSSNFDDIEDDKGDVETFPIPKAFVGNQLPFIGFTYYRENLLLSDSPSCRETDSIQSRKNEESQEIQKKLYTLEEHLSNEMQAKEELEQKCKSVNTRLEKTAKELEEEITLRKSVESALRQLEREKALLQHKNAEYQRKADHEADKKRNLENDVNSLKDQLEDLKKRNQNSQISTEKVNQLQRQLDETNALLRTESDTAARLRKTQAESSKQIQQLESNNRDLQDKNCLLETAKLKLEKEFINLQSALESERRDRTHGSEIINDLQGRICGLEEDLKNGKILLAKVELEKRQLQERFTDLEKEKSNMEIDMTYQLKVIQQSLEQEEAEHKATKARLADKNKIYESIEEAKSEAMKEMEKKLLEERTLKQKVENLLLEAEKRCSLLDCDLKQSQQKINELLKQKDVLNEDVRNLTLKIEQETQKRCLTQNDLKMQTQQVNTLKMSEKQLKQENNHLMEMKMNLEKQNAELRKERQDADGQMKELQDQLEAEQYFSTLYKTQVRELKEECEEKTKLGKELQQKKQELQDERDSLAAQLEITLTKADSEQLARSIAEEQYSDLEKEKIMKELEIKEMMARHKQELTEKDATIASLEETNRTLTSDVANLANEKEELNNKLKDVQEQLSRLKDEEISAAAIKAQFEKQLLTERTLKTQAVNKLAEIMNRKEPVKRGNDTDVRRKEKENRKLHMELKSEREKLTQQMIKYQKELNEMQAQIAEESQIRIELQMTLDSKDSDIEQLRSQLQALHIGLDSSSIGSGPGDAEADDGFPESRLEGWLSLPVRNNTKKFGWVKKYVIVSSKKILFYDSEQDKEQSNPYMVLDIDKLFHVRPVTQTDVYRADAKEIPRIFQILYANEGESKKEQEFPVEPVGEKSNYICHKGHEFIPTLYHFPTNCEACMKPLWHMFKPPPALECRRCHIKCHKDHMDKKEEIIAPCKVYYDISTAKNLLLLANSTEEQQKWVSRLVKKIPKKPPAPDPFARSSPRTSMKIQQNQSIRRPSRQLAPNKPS

[3] = target: Ribosomal protein S6 kinase alpha-1 (Homo sapiens) (UniProt Q15418); experiment: Inhibition of RSK1 (unknown origin) at 10 uM incubated for 30 mins in presence of [gamma-33P]ATP by multidrop micro reagent based assay relative to control
Chain of Ribosomal protein S6 kinase alpha-1 (Homo sapiens) (Q15418 whole entry): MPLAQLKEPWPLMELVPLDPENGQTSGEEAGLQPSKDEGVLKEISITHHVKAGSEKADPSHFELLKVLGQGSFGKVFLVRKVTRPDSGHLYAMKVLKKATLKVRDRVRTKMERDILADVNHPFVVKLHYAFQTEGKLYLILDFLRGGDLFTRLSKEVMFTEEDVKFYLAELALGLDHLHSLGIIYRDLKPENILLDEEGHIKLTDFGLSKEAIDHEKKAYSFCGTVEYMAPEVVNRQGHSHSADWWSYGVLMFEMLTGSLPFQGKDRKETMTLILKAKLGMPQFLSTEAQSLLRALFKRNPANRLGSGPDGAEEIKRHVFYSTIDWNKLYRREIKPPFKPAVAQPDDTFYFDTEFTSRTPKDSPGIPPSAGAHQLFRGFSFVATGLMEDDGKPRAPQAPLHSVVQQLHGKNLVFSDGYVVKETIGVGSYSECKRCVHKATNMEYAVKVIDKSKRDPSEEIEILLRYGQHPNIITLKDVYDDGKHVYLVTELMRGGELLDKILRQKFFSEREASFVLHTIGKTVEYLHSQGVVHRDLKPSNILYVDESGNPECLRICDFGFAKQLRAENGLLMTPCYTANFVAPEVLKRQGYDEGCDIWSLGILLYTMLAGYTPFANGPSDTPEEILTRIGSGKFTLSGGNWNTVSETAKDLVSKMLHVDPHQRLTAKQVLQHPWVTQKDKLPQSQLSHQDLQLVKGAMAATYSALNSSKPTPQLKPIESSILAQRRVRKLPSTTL
How it was run: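 Single-concentration screen across a panel of 85 protein kinases. Activity is expressed as a percentage of control incubations run without inhibitor.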

[4] = target: Mitogen-activated protein kinase kinase kinase 11 (Homo sapiens) (UniProt Q16584); experiment: Inhibition of MLK3 (unknown origin) at 10 uM incubated for 30 mins in presence of [gamma-33P]ATP by multidrop micro reagent based assay relative to control
[5] = target: Insulin-like growth factor 1 receptor (Homo sapiens) (UniProt P08069); experiment: Inhibition of IGF-1R (unknown origin) at 10 uM incubated for 30 mins in presence of [gamma-33P]ATP by multidrop micro reagent based assay relative to control
Chain of Insulin-like growth factor 1 receptor (Homo sapiens) (P08069 31-736 limits assumed): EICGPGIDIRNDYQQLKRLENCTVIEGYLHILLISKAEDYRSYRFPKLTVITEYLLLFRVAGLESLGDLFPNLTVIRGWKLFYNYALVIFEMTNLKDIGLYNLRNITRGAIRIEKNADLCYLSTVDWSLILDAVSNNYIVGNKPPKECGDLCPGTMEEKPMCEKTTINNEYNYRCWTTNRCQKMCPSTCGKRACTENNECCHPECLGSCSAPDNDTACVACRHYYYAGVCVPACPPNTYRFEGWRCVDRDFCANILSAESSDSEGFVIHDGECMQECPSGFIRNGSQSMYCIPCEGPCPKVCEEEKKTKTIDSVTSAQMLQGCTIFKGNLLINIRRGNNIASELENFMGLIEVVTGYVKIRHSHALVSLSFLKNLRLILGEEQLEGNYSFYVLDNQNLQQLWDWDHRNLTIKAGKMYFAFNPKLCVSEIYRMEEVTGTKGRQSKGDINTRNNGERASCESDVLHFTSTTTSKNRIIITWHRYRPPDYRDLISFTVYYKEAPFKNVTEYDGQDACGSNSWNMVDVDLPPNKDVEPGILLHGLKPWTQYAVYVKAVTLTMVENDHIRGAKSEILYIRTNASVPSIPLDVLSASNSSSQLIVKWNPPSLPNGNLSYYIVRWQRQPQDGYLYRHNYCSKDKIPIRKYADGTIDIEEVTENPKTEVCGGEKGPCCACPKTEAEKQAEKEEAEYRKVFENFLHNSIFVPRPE
Chain of Insulin-like growth factor 1 receptor (Homo sapiens) (P08069 741-1367 limits assumed): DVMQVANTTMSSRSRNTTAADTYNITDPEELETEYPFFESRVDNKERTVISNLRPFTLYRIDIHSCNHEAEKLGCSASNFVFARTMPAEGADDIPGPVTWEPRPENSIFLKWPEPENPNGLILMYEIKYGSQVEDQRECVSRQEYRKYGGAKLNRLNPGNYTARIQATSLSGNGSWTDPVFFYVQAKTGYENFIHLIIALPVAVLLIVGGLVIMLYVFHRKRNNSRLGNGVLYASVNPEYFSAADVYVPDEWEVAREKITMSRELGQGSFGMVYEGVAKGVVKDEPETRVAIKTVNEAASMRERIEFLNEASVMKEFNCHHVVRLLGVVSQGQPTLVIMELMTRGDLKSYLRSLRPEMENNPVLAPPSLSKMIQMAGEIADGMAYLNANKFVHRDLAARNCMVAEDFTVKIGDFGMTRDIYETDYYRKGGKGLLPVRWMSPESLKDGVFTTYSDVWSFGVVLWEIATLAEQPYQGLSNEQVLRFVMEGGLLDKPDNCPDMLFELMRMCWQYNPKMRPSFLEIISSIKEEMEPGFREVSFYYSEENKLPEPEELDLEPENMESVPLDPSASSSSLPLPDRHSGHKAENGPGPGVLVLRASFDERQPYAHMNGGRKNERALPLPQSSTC

[6] = target: Tyrosine-protein kinase CSK (Homo sapiens) (UniProt P41240); experiment: Residual activity of CSK (unknown origin) at 10 uM incubated for 30 mins in presence of [gamma-33P]ATP by multidrop micro reagent based assay relative to control
Chain of Tyrosine-protein kinase CSK (Homo sapiens) (P41240 2-450 limits assumed): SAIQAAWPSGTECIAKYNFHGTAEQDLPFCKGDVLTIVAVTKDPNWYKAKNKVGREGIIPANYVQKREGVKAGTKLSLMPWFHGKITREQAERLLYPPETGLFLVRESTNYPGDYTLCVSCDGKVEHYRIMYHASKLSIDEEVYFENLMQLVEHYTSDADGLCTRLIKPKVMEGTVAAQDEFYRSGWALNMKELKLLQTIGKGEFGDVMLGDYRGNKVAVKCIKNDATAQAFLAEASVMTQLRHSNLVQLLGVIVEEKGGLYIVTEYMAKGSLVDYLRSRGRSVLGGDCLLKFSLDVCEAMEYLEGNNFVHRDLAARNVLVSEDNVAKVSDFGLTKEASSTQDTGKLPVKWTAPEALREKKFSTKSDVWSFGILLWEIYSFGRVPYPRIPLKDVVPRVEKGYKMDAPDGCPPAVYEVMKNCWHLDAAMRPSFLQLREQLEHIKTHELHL

[7] = target: Casein kinase 2 (Homo sapiens) (UniProt P67870+P68400+P19784+Q8NEV1); experiment: Inhibition of CK2 (unknown origin) at 10 uM incubated for 30 mins in presence of [gamma-33P]ATP by multidrop micro reagent based assay relative to control; values are per cent of control
[8] = target: T1, MAP kinase-activated protein kinase 5 (Homo sapiens) (UniProt Q8IW41); experiment: Inhibition of PRAK (unknown origin) at 10 uM incubated for 30 mins in presence of [gamma-33P]ATP by multidrop micro reagent based assay relative to control; values are per cent of control
T1 sequence (whole entry): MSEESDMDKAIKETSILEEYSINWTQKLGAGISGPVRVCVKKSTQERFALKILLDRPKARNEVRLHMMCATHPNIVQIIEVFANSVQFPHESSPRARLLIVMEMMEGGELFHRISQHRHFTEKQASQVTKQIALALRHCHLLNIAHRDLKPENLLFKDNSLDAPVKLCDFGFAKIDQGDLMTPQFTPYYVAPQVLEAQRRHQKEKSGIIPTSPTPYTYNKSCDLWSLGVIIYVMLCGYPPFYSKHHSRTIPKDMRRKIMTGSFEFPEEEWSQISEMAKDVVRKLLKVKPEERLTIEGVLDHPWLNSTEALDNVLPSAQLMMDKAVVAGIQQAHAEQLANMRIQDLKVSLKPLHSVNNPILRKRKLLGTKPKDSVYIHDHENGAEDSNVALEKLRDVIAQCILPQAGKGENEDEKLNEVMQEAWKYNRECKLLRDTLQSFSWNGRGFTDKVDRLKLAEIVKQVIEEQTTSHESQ

[9] = target: Maternal embryonic leucine zipper kinase (Homo sapiens) (UniProt Q14680); experiment: Inhibition of MELK (unknown origin) at 10 uM incubated for 30 mins in presence of [gamma-33P]ATP by multidrop micro reagent based assay relative to control; values are per cent of control
Homo sapiens = organism: Homo sapiens; experiment: Inhibition of CDK2/cyclin A (unknown origin) at 10 uM incubated for 30 mins in presence of [gamma-33P]ATP by multidrop micro reagent based assay relative to control
[10] = target: Tyrosine-protein kinase BTK (Homo sapiens) (UniProt Q06187); experiment: Inhibition of BTK (unknown origin) at 10 uM incubated for 30 mins in presence of [gamma-33P]ATP by multidrop micro reagent based assay relative to control; values are per cent of control
Chain of Tyrosine-protein kinase BTK (Homo sapiens) (Q06187 whole entry): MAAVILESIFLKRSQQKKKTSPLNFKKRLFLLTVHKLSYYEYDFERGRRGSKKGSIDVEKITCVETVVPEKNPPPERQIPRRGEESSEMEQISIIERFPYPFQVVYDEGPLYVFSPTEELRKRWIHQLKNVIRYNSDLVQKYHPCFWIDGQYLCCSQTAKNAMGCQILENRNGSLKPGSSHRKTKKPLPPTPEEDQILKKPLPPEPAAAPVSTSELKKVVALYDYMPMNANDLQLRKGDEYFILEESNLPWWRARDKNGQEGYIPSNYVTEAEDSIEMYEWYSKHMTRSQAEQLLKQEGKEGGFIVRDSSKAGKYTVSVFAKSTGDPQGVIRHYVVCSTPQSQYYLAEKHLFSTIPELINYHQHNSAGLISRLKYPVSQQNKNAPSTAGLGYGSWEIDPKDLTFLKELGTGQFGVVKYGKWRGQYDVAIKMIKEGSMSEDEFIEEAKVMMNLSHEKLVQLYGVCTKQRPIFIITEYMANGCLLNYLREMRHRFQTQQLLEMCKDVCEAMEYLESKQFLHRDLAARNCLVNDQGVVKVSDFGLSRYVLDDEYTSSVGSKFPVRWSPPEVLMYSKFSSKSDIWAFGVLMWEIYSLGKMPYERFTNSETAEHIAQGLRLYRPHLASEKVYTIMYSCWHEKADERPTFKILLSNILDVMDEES

[11] = target: Misshapen-like kinase 1 (Homo sapiens) (UniProt Q8N4C8); experiment: Inhibition of MINK1 (unknown origin) at 10 uM incubated for 30 mins in presence of [gamma-33P]ATP by multidrop micro reagent based assay relative to control; values are per cent of control
[12] = target: T2, Ephrin type-B receptor 3 (Homo sapiens) (UniProt P54753); experiment: Inhibition of EPH-B3 (unknown origin) at 10 uM incubated for 30 mins in presence of [gamma-33P]ATP by multidrop micro reagent based assay relative to control; values are per cent of control
T2 sequence (whole entry): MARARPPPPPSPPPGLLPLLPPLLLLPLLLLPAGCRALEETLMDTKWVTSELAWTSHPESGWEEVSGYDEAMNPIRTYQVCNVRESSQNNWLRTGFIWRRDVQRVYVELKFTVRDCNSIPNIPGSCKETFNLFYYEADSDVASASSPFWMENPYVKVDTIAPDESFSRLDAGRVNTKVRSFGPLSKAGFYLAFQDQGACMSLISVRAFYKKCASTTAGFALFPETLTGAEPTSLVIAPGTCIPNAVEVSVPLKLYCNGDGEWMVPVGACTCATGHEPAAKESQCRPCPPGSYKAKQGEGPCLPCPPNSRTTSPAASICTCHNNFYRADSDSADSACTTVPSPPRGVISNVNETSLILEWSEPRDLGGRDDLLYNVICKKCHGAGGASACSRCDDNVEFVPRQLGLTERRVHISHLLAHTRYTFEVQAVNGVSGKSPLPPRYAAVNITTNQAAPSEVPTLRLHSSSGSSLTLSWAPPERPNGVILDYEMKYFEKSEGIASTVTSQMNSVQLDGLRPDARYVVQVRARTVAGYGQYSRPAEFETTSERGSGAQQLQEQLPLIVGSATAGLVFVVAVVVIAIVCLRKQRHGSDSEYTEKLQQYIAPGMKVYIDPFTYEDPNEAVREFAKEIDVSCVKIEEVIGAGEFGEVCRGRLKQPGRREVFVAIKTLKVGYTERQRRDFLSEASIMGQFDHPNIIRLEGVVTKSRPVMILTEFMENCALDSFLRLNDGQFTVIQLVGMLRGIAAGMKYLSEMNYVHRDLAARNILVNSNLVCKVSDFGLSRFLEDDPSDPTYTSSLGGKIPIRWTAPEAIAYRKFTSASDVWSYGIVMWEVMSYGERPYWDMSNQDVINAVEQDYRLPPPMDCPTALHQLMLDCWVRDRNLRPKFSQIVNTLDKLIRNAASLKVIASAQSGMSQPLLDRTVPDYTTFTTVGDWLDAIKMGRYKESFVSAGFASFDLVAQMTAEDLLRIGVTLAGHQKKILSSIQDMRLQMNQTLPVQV

Chain of Serine/threonine-protein kinase 26 (Homo sapiens) (Q9P289 2-416 limits assumed): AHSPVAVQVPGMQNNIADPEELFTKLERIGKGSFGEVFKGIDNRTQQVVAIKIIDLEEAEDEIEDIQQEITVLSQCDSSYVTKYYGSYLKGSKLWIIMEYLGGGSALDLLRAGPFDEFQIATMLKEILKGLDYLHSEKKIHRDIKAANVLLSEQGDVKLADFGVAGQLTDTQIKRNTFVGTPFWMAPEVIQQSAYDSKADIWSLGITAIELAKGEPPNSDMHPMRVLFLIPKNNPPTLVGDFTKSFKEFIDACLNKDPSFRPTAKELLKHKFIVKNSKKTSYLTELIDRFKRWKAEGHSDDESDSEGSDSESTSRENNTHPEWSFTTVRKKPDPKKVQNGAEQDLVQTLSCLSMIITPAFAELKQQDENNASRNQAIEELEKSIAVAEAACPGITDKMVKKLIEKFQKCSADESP

**Q.** Which results are given for `CC1=C(C(=O)Nc2cc3cn[nH]c3cc2F)C(c2ccc(C(F)(F)F)cc2)CC(=O)N1` (stereo not drawn)?
**A.** residual activity [1]: 70%; IC50 [2]: 63 nM

**Q.** Which results are given for `C[C@@H](N)[C@H]1CC[C@H](C(=O)Nc2ccncc2)CC1`?
**A.** inhibition [3]: 26%; inhibition [4]: 110%; inhibition [5]: 99%; residual activity [6]: 104%; residual activity [7]: 85%; residual activity [8]: 88%; residual activity [9]: 79%

**Q.** With `O=S(=O)(c1cccc2cnccc12)N1CCCNCC1` [FASUDIL] as the compound, how does the inhibition (Homo sapiens) read?
**A.** The inhibition was 82%.

**Q.** And the residual activity [10]?
**A.** The residual activity was 112%.

**Q.** And the residual activity [11]?
**A.** Its residual activity is 54%.

**Q.** And the residual activity [12]?
**A.** Its residual activity is 65%.
